# ChEMBL document CHEMBL5705905, “Pharmacological targeting of kinases MST1 and MST2 augments tissue repair and regeneration” (Sci Transl Med, 2016)
# The source made the active and inactive calls. The rule behind the calls is not given here.
# How the values were obtained:
# [1] = Acute toxicity in wild-type mouse assessed as cell proliferation in colon at 3 mg/kg,ip administrated daily for 7 days by Ki67 staining; type: organism-based; conditions: in vivo, 168 h, time 7 day
# Summary of the method: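 Wild-type mice received vehicle or 3 mg/kg i.p. daily for 7 days. Ki67 staining of sections from various tissues with quantification of positive cells, n = 6; means ± SD, Student's t test. Daily weights, physical activity and serum chemistry were also monitored.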
# [2] = target: AP2-associated protein kinase 1 (Homo sapiens) (UniProt Q2M2I8); assay: Inhibition of AAK1 (unknown origin) assessed as remaining activity at 1 uM by Kinome scan method relative to control
# Summary of the method: (§1)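 Active-site-dependent competition-binding (KINOMEscan) panel of 468 kinases, test compound at 1 μM (from a 10 mM DMSO stock). Read-out is ctrl% = (test signal − positive control signal)/(negative control signal − positive control signal) × 100. DMSO is the negative control (100%) and a control compound is the positive control (0%). Lower ctrl% means tighter binding.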
# [3] = target: MAP/microtubule affinity-regulating kinase 4 (Homo sapiens) (UniProt Q96L34); assay: Inhibition of MARK4 (unknown origin) assessed as remaining activity at 1 uM by Kinome scan method relative to control
# Sequence of MAP/microtubule affinity-regulating kinase 4 (Homo sapiens) (Q96L34 whole entry): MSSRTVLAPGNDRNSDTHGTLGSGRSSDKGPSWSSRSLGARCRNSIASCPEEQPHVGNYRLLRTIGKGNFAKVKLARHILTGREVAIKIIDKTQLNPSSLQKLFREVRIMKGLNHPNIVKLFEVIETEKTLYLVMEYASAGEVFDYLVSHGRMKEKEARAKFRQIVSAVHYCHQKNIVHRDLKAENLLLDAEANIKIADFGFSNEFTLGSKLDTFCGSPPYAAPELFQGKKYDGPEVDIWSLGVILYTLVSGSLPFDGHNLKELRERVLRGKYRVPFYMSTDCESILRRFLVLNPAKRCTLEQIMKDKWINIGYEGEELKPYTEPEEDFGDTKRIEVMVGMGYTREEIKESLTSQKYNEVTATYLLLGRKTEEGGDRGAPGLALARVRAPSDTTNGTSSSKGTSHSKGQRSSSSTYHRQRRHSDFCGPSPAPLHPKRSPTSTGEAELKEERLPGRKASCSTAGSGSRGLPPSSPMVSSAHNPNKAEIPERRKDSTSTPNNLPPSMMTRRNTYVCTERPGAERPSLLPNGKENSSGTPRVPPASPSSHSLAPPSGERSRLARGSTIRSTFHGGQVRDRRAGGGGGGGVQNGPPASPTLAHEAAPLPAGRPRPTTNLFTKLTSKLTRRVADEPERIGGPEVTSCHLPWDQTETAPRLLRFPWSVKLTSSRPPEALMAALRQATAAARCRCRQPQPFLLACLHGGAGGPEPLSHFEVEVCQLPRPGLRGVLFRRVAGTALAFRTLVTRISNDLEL
# [4] = target: Serine/threonine-protein kinase RIO1 (Homo sapiens) (UniProt Q9BRS2); assay: Inhibition of RIOK1 (unknown origin) assessed as remaining activity at 1 uM by Kinome scan method relative to control
# [5] = tested on: Epidermal growth factor receptor (Homo sapiens), P00533 [L858R]; assay: Inhibition of EGFR L858R mutant (unknown origin) assessed as remaining activity at 1 uM by Kinome scan method relative to control
# [6] = target: LIM domain kinase 1 (Homo sapiens) (UniProt P53667); assay: Inhibition of LIMK1 (unknown origin) assessed as remaining activity at 1 uM by Kinome scan method relative to control
# Sequence of LIM domain kinase 1 (Homo sapiens) (P53667 whole entry, looked up, the tested form may be a part): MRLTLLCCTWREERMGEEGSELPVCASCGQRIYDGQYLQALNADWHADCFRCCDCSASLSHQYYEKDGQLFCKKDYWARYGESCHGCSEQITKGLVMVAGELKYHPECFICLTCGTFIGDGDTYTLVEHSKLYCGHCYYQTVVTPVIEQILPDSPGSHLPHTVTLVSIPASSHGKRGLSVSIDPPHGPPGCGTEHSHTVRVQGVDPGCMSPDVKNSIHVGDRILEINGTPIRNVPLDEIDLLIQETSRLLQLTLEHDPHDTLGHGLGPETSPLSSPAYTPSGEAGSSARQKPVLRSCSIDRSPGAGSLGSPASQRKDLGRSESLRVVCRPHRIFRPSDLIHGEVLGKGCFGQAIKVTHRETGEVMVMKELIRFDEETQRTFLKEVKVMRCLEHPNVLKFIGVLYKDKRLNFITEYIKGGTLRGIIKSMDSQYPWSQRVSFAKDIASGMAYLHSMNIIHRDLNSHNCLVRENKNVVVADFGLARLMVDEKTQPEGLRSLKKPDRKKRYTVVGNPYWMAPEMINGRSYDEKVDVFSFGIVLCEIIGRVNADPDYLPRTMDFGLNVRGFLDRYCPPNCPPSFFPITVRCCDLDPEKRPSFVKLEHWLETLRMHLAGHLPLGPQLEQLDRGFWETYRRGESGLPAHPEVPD
# [7] = target: Bone morphogenetic protein receptor type-1B (Homo sapiens) (UniProt O00238); assay: Inhibition of BMPR1B (unknown origin) assessed as remaining activity at 1 uM by Kinome scan method relative to control; summary of the method: as §1
# Sequence of Bone morphogenetic protein receptor type-1B (Homo sapiens) (O00238 whole entry): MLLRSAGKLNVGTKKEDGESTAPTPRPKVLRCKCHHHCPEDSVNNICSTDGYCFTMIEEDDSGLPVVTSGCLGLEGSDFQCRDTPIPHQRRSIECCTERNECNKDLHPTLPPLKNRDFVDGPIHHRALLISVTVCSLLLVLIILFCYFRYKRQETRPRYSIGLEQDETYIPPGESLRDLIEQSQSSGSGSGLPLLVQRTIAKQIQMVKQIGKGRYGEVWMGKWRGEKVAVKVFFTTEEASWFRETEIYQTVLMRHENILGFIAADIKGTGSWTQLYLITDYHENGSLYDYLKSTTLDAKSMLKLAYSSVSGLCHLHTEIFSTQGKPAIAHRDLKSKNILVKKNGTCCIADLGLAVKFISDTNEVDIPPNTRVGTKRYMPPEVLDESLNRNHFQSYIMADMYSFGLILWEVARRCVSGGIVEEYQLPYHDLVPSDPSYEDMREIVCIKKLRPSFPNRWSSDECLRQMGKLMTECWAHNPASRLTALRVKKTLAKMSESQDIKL
# [8] = tested on: HepG2; assay: Induction of apoptosis in human HepG2 cells assessed as viable cells at 3 uM by annexinV staining (Rvb =95.0 %); type: functional; conditions: read-out: Activity
# [9] = target: Ephrin type-A receptor 3 (Homo sapiens) (UniProt P29320); assay: Inhibition of EPHA3 (unknown origin) assessed as remaining activity at 1 uM by Kinome scan method relative to control
# [10] = target: Tyrosine-protein kinase Mer (Homo sapiens) (UniProt Q12866); assay: Inhibition of MERTK (unknown origin) assessed as remaining activity at 1 uM by Kinome scan method relative to control
# [11] = Inhibition of phosphorylated ABL1 T315I mutant (unknown origin) in presence of ATP by enzymatic assay; parameters: species or system Homo sapiens
# [12] = tested on: Mus musculus; assay: Protection against APAP induced liver injury in mouse assessed as decrease in ALT level at 1 mg/kg, ip administered at 1.5 hrs in the presence of NAC; type: functional, organism-based; conditions: Serum
# [13] = target: Rho-associated protein kinase 2 (Homo sapiens) (UniProt O75116); assay: Inhibition of ROCK2 (unknown origin) assessed as remaining activity at 1 uM by Kinome scan method relative to control
# [14] = target: Serine/threonine-protein kinase Nek4 (Homo sapiens) (UniProt P51957); assay: Inhibition of NEK4 (unknown origin) assessed as remaining activity at 1 uM by Kinome scan method relative to control
# [15] = target: Serine/threonine-protein kinase 38-like (Homo sapiens) (UniProt Q9Y2H1); assay: Inhibition of NDR2 (unknown origin) assessed as remaining activity at 1 uM by Kinome scan method relative to control
# [16] = target: Myosin light chain kinase, smooth muscle (Homo sapiens) (UniProt Q15746); assay: Inhibition of MYLK (unknown origin) assessed as remaining activity at 1 uM by Kinome scan method relative to control
# Sequence of Myosin light chain kinase, smooth muscle (Homo sapiens) (Q15746 whole entry): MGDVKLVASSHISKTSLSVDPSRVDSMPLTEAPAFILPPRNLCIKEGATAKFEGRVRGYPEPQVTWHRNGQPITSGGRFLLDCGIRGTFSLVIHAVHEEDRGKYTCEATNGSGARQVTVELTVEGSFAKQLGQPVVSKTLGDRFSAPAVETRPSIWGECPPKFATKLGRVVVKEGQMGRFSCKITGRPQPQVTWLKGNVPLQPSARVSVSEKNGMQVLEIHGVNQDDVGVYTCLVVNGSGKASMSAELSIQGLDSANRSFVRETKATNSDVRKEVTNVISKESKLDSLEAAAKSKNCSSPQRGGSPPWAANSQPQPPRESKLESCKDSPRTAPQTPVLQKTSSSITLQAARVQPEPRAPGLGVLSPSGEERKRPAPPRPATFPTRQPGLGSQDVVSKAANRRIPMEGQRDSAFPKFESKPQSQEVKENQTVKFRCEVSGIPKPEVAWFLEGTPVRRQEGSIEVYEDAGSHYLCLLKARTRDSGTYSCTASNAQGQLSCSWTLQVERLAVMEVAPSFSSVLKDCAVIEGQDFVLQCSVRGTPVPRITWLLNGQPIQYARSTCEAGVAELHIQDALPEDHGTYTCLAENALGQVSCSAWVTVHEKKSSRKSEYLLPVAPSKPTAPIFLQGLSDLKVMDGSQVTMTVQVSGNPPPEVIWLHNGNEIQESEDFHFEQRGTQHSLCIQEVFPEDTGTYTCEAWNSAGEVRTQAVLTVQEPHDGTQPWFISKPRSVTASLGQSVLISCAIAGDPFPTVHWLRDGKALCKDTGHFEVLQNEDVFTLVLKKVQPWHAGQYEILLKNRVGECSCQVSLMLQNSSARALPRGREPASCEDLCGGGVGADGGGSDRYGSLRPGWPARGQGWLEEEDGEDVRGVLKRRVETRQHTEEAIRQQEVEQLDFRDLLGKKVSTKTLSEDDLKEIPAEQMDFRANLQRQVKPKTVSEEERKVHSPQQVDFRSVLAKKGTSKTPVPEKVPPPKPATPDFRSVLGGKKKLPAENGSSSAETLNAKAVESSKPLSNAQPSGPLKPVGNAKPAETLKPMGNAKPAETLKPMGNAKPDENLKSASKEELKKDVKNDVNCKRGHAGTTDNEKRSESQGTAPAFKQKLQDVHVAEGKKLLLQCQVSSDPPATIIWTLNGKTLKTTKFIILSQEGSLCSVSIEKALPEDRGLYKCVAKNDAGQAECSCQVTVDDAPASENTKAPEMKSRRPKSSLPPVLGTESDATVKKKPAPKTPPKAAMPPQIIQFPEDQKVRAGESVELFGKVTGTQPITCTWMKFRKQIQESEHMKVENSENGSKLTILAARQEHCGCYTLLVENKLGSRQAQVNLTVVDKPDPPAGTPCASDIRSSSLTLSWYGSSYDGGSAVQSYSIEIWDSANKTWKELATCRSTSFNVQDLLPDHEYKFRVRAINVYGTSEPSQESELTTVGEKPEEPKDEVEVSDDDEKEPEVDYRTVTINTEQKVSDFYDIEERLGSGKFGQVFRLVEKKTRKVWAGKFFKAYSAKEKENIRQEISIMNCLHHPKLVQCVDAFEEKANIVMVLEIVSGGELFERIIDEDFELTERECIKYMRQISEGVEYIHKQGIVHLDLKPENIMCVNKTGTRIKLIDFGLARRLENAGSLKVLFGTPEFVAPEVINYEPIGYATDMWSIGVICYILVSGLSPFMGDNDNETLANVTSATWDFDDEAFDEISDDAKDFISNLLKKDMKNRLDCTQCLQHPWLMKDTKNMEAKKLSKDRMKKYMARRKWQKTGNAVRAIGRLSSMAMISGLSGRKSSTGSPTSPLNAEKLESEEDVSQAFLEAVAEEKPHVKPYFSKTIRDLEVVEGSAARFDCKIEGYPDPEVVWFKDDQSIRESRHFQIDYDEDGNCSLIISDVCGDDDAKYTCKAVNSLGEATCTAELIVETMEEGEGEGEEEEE
# [17] = tested on: Mus musculus; assay: In vivo inhibition of MST1/2 in mouse assessed as YAP phosphorylation level at 1 mg/kg, ip administration and measured after between 1.5 to 6 hrs by immunoblot analysis; type: functional, organism-based; conditions: time 1.5-6 hrs
# Summary of the method: (§2)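 Wild-type mice received 1 mg/kg intraperitoneally, with vehicle of 0.1% citric acid aqueous solution containing 20% Kolliphor HS 15. Livers were harvested over 0–12 h and lysates immunoblotted for p-MOB1 and p-YAP, normalized to control. Means ± SD, n = 3.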
# [18] = tested on: Mast/stem cell growth factor receptor Kit (Homo sapiens), P10721 [V559D,V654A]; assay: Inhibition of KIT V559D/V654A mutant (unknown origin) assessed as remaining activity at 1 uM by Kinome scan method relative to control
# [19] = target: cGMP-dependent protein kinase 1 (Homo sapiens) (UniProt Q13976); assay: Inhibition of PRKG1 (unknown origin) assessed as remaining activity at 1 uM by Kinome scan method relative to control
# [20] = target: Serine/threonine-protein kinase 16 (Homo sapiens) (UniProt O75716); assay: Inhibition of STK16 (unknown origin) assessed as remaining activity at 1 uM by Kinome scan method relative to control
# [21] = target: Phosphatidylinositol 4,5-bisphosphate 3-kinase catalytic subunit gamma isoform (Homo sapiens, UniProt P48736); assay: Inhibition of PIK3CG (unknown origin) in presence of ATP by enzymatic assay
# [22] = target: RAF proto-oncogene serine/threonine-protein kinase (Homo sapiens) (UniProt P04049); assay: Inhibition of RAF1 (unknown origin) assessed as remaining activity at 1 uM by Kinome scan method relative to control
# [23] = target: Protein kinase C epsilon type (Homo sapiens) (UniProt Q02156); assay: Inhibition of PRKCE (unknown origin) assessed as remaining activity at 1 uM by Kinome scan method relative to control
# [24] = tested on: HepG2; assay: Induction of apoptosis in human HepG2 cells assessed as late apoptosis cells at 3 uM by annexinV staining (Rvb =0.84 %); type: functional
# [25] = tested on: Mus musculus; assay: Protection against APAP induced liver injury in mouse assessed as continual expansion of centrilobular necrotic lesions at 1 mg/kg, ip administered at 2.5 hrs by TUNEL staining; type: functional, organism-based
# [26] = tested on: HepG2; assay: Inhibition of Flag-tagged MST1 D109A mutant (unknown origin) in human HepG2 cells assessed as MOB1 phosphorylation level at 0.3 to 10 uM by immunoblot analysis; type: cell-based; conditions: dose 0.3-10 µM
# [27] = tested on: Mus musculus; assay: In vivo inhibition of MST1/2 in mouse assessed as MOB1 phosphorylation level at 1 mg/kg, ip administration and measured after between 1.5 to 6 hrs by immunoblot analysis; type: functional, organism-based; conditions: time 1.5-6 hrs; summary of the method: as §2
# [28] = target: Homeodomain-interacting protein kinase 1 (Homo sapiens) (UniProt Q86Z02); assay: Inhibition of HIPK1 (unknown origin) assessed as remaining activity at 1 uM by Kinome scan method relative to control
# Sequence of Homeodomain-interacting protein kinase 1 (Homo sapiens) (Q86Z02 whole entry, looked up): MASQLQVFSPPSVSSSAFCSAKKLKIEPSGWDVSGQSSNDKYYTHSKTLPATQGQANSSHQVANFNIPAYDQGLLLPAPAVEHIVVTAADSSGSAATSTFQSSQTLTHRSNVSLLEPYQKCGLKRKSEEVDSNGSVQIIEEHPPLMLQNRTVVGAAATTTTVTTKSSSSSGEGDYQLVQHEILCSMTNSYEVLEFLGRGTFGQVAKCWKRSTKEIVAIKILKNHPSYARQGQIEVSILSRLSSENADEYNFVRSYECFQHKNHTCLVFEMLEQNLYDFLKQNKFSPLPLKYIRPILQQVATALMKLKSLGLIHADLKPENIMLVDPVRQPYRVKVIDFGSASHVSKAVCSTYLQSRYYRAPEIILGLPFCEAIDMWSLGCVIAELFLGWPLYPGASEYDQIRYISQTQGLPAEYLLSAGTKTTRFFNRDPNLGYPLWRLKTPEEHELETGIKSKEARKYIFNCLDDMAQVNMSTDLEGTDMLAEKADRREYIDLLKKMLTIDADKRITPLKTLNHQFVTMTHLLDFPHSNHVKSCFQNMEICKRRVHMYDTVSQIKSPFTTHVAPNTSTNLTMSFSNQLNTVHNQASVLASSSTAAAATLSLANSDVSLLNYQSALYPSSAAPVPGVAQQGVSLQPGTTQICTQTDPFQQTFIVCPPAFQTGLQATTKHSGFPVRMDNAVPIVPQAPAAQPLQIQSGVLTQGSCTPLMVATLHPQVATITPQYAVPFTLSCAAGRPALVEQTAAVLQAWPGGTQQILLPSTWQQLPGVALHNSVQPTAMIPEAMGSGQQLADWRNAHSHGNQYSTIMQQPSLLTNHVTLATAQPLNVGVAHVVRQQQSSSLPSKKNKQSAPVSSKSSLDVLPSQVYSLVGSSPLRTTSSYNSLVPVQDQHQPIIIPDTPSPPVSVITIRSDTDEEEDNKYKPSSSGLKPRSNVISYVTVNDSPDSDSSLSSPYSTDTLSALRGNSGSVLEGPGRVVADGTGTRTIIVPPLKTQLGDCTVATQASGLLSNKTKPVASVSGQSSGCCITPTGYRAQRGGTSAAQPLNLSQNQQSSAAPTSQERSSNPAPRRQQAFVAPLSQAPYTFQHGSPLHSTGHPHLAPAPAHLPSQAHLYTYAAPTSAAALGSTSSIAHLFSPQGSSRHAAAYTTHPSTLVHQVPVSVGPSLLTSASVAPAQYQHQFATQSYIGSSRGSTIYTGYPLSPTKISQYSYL
# [29] = tested on: HepG2; assay: Induction of apoptosis in human HepG2 cells overexpressing MST2 assessed as late apoptosis cells at 3 uM by annexinV staining (Rvb =2.01 %); type: functional
smiles,measurement,setting,value
CN1C(=O)c2sccc2N(C)c2nc(Nc3ccc(S(N)(=O)=O)cc3)ncc21,Activity,[1],Non-Toxic
same,Activity,[2],100%
same,Activity,[3],100%
same,Activity,[4],86%
same,Activity,[5],100%
same,Activity,[6],96%
same,Activity,[7],26%
same,viability at 3 µM,[8],95%
same,Activity,[9],91%
same,Activity,[10],100%
same,IC50,[11],16.6 nM
same,Activity,[12],Active
same,Activity,[13],96%
same,Activity,[14],94%
same,Activity,[15],82%
same,Activity,[16],100%
same,inhibition,[17],Active
same,Activity,[18],92%
same,Activity,[19],98%
same,Activity,[20],50%
same,IC50,[21],38.4 nM
same,Activity,[22],80%
same,Activity,[23],98%
same,Activity,[24],0.96%
same,Activity,[25],Active
same,inhibition,[26],Active
same,inhibition,[27],Active
same,Activity,[28],91%
same,Activity,[29],1.54%
